# In ChEMBL document CHEMBL1134635, “Aziridinyl quinone antitumor agents based on indoles and cyclopent[b]indoles: structure-activity relationships for cytotoxicity and antitumor activity” (2001):
# What was measured:
# NCI-H460 [1] = test: Concentration of the drug required for total growth inhibition against NSC H460 cell line.; assay type: functional; conditions: Homo sapiens, read-out: Log TGI (converted)
# NCI-H460 [2] = test: Concentration required for 50% cell kill. against NSC H460 cell line.; assay type: functional; conditions: Homo sapiens; for CC50: read-out: Log LC50 (the source's name) (converted)
# NCI-H460 [3] = test: Concentration of the drug required for 50% growth inhibition against NSC (non small cell) H460 cell line.; assay type: functional; conditions: Homo sapiens
# [4] = molecular target: NAD(P)H dehydrogenase [quinone] 1 (Homo sapiens) (UniProt P15559); test: The substrate specificity obtained from the ratio of Vmax to KM for human DT-diaphorase (from non-small-cell lung NCI-H460 cell line); assay type: cell-based
# NAD(P)H dehydrogenase [quinone] 1 (Homo sapiens), sequence (P15559 whole entry): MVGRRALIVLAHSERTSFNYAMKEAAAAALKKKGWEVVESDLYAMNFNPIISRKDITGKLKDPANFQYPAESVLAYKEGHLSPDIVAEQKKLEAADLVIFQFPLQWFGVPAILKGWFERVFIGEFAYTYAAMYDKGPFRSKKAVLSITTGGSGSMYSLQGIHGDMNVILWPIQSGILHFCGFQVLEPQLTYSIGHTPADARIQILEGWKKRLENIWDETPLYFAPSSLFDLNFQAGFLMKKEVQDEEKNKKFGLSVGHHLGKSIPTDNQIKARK
# Summary of the method: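 Recombinant human DT-diaphorase (from NCI-H460) at 1.4 × 10^-9 M final with 0.3 mM NADH in Tris buffer, quinone 1.3 × 10-6 to 6.7 × 10^-5 M final from a 4.0 mM DMSO stock. Both parts argon-purged 20 min and held at 30 °C 10 min, then mixed.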
# Nucleic Acid = test: % of DNA reductive alkylation determined by catalytic reduction of aziridinyl quinones in presence of 600 bp calf thymus DNA; assay type: functional; set-up: concentration or dose not given beside the values; conditions: Bos taurus
# Summary of the method: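 Calf thymus DNA (1-2 mg, sonicated to ~600 bp) in 0.05 M Tris pH 7.4 with Pd/C, quinone added at 5:1 base pair equivalents in DMSO. Degassed under argon, H2-purged 10 min, argon-purged, then 30 °C for 24 h anaerobically. Catalyst filtered off, DNA ethanol-precipitated twice, and alkylation quantified by absorbance at 550 nm (ε 800 M-1 cm-1).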
# [5] = test system: Panel NCI-60 (60 carcinoma cell lines); test: Cancer specificity was measured from the +/- value under average log LC50 60-cell line.; assay type: functional; conditions: Homo sapiens, read-out: Average log LC50 (converted)
# B16 [6] = test: Treated over control values(T/C) were measured at day 25 by B16 melanoma syngraft assay at 5 mg/kg/day on day 9 after sc tumor implantation of 10 E(5) cells; assay type: functional, Mus musculus; conditions: route subcutaneous
# Summary of the method: (§1)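 B16 melanoma syngraft in C57/bl mice, 10^5 cells implanted subcutaneously in the front flank on day 0. T/C recorded at day 25. Toxic means early lethality, or ≥50% lethality before any control deaths.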
# B16 [7] = test: Treated over control values(T/C) were measured at day 25 by B16 melanoma syngraft assay at 3 mg/kg/day on day 5 after sc tumor implantation of 10 E(5) cells; assay type: functional, Mus musculus; conditions: route subcutaneous; summary of the method: as §1
# B16 [8] = test: Treated over control values(T/C) were measured at day 25 by B16 melanoma syngraft assay at 2 mg/kg/day on day 1 after sc tumor implantation of 10 E(5) cells; assay type: functional, Mus musculus; conditions: route subcutaneous; summary of the method: as §1
# NCI-H460 [9] = test: Concentration required for 50% cell kill against NSC H460 cell line.; assay type: functional; conditions: Homo sapiens, read-out: Log LC50 (the source's name) (converted)
# NCI-H460 [10] = test: Concentration required for 50% growth inhibition against NSC (non small cell) H460 cell line.; assay type: functional; conditions: Homo sapiens
# NCI-H460 [11] = test: Concentration required for total growth inhibition against NSC H460 cell line.; assay type: functional; conditions: Homo sapiens, read-out: Log TGI (converted)
# [12] = test system: Panel NCI-60 (60 carcinoma cell lines); test: Cancer specificity was measured from the +/- value under average log LC50 NCI 60-cell line.; assay type: functional; conditions: Homo sapiens, read-out: Average log LC50 (converted)
# [13] = test system: Panel NCI-60 (60 carcinoma cell lines); test: Cancer specificity was measured from the +/- value under average log LC50 60-cell line; assay type: functional; conditions: Homo sapiens, read-out: Average log LC50 (converted)
Compound,TGI (NCI-H460 [1]) [µM],GI50 (NCI-H460 [3]) [µM],Ratio [4],Activity (Nucleic Acid) [%],LC50 [5] [µM],Activity (B16 [6]) [%],Activity (B16 [7]) [%],Activity (B16 [8]) [%],also measured
CCOC(=O)c1[nH]c2c(c1CO)C(=O)C(N1CC1)=C(C)C2=O,0.0102,0.01,403000,5.6,2.04,,,,CC50 (NCI-H460 [2]): 0.0871 µM
CC(=O)OC1CCc2c3c(n(C(C)=O)c21)C(=O)C=C(N1CC1)C3=O (stereo not given),,,705000,14,,,,,
CC(=O)OC1CCc2c1[nH]c1c2C(=O)C=C(N2CC2)C1=O (stereo not given),,,802000,29,,>50,,,
CC(=O)OC1CCc2c3c(n(C(C)=O)c21)C(=O)C(N1CC1)=CC3=O (stereo not given),,,234000,12,,>50,>50,50,
O=C1C(N2CC2)=CC(=O)c2c1[nH]c1c2CCC1O (stereo not given),0.0575,0.00724,128000,30,2.57,,,,CC50 (NCI-H460 [2]): 1.78 µM
CC(=O)OC1CCc2c1[nH]c1c2C(=O)C(N2CC2)=CC1=O (stereo not given),,,651000,34,,,,,
CC(=O)OCc1[nH]c2c(c1C)C(=O)C(N1CC1)=C(C)C2=O,,,,,,>50,>50,47,
O=C1C=C(N2CC2)C(=O)c2c1[nH]c1c2CCC1O (stereo not given),,,405000,22.5,,,,,CC50 (NCI-H460 [9]): 0.295 µM; GI50 (NCI-H460 [10]): 0.01 µM; TGI (NCI-H460 [11]): 0.102 µM; CC50 [12]: 2.19 µM
CC1=C(N2CC2)C(=O)c2c([nH]c3c2CCC3O)C1=O (stereo not given),0.0214,0.01,147000,11.2,18.2,,,,LC50 (NCI-H460 [2]): 0.851 µM
CCOC(=O)c1[nH]c2c(c1CO)C(=O)C=C(N1CC1)C2=O,4.07,1.58,,2.2,,,,,CC50 [13]: 4.79 µM
CC(=O)OC1CCc2c3c(n(C)c21)C(=O)C(N1CC1)=C(C)C3=O (stereo not given),,,30000,1.4,,,,,
CC1=C(N2CC2)C(=O)c2[nH]c(CO)c(CO)c2C1=O,,,106000,4,,>50,>50,54,
CC1=C(N2CC2)C(=O)c2c([nH]c(CO)c2CO)C1=O,0.0324,0.01,81500,2,2.88,>50,>50,36,LC50 (NCI-H460 [2]): 1.17 µM
CC1=C(N2CC2)C(=O)c2c(c3c(n2C)C(O)CC3)C1=O (stereo not given),7.59,1.26,85500,0.3,100,,,,LC50 (NCI-H460 [2]): 50.1 µM
CCOC(=O)c1[nH]c2c(c1COC(C)=O)C(=O)C(N1CC1)=CC2=O,0.17,0.0372,722000,91.2,2.4,,,,CC50 (NCI-H460 [2]): 0.603 µM
CC(=O)OC1CCc2c1[nH]c1c2C(=O)C(N2CC2)=C(C)C1=O (stereo not given),,,65500,21,,,,,

Compound,TGI (NCI-H460 [1]) [µM],GI50 (NCI-H460 [3]) [µM],Ratio [4],Activity (Nucleic Acid) [%],LC50 [5] [µM],Activity (B16 [6]) [%],Activity (B16 [7]) [%],Activity (B16 [8]) [%],also measured
O=C1C=C(N2CC2)C(=O)c2c1[nH]c(CO)c2CO,,,587000,16.7,,>50,>50,>50,
CC1=C(N2CC2)C(=O)c2c(c(CO)c(CO)n2C)C1=O,,,41700,0,,>50,,,GI50 (NCI-H460 [10]): 0.0389 µM; TGI (NCI-H460 [11]): 0.219 µM
CC1=C(N2CC2)C(=O)c2c([nH]c(C)c2C)C1=O,,,,,,>50,60,10,
CC(=O)OC1CCc2c3c(n(C(C)=O)c21)C(=O)C(C)=C(N1CC1)C3=O (stereo not given),,,132000,1.2,,,,,
CC1=C(N2CC2)C(=O)c2c(CO)c(CO)n(C)c2C1=O,,,32600,0,,,,,
O=C1C(N2CC2)=CC(=O)c2c1[nH]c(CO)c2CO,1.15,0.138,274000,3.4,8.51,,,,LC50 (NCI-H460 [2]): 11.7 µM
CC(=O)OC1CCc2c1[nH]c1c2C(=O)C(C)=C(N2CC2)C1=O (stereo not given),0.676,0.112,160000,44,21.4,,,,LC50 (NCI-H460 [2]): 1.23 µM
CC(=O)OCc1[nH]c2c(c1COC(C)=O)C(=O)C(C)=C(N1CC1)C2=O,0.178,0.0355,158000,37,30.2,>50,>50,74,CC50 (NCI-H460 [2]): 0.603 µM
CC1=C(N2CC2)C(=O)c2[nH]c(C)c(C)c2C1=O,,,,,,>50,>50,22,
CC1=C(N2CC2)C(=O)c2[nH]c3c(c2C1=O)CCC3O (stereo not given),0.107,0.01,142000,10,72.4,45,,75,
CC(=O)OC1CCc2c3c(n(C(C)=O)c21)C(=O)C(N1CC1)=C(C)C3=O (stereo not given),0.437,0.0832,56200,9,25.1,15,15,37,LC50 (NCI-H460 [2]): 5.01 µM
CCOC(=O)c1[nH]c2c(c1CO)C(=O)C(N1CC1)=CC2=O,0.1,0.01,4.3e+06,37,1.62,,,,LC50 (NCI-H460 [2]): 0.631 µM
CC(=O)OCc1[nH]c2c(c1COC(C)=O)C(=O)C(N1CC1)=CC2=O,,,172000,43,,,,,
Cn1c(CO)c(CO)c2c1C(=O)C=C(N1CC1)C2=O,0.01,0.01,302000,3.8,4.47,>50,>50,>50,LC50 (NCI-H460 [2]): 0.01 µM
CC1=C(N2CC2)C(=O)c2[nH]c(CO)c(C)c2C1=O,,,,,,34,37,61,
